From PubChem BioAssay
GAA850 FXN act = FXN promoter activators, primary screen, cell-based, luciferase luminescence, HEK293 lucGAA850 | HEK293 lucGAA850 FXN promoter luciferase reporter, 24 h; percent of 10 µM SAHA response | activation, % at 6 µM | actives 0.56% (n = 360,000);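 active means activation above the average of all compounds screened plus 3 SD, cutoff fixed separately per campaign, cut at about 7.5% in these data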;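 further: 0% = DMSO wells and 100% = 10 µM SAHA wells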
XBP1 UPR activ = activators of adaptive XBP1 UPR arm, primary screen, cell-based, CHO-XBP1 luciferase reporter, luminescence, uHTS; IRE1-XBP1 UPR activation; percent of tunicamycin response, DMSO as zero; activation, % at 20 µM; actives 0.33% (n = 330,000);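 active means versus positive control, 20 µM dose yields 30% or more activation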;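 further: 100% = tunicamycin at 10 µg/mL and 0% = DMSO only wells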
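Test system: CHO-XBP1 luciferase reporter cells | Buffer or medium: Serum-containing F12 medium, 10% FBS | Schedule: 6 h compound exposure at 37 °C, 5% CO2 | Detection: Steady-Glo luciferase glow luminescence, 10 min after reagent addition | Read-out basis: Activation, % of tunicamycin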
CHOP UPR activ = activators of apoptotic CHOP UPR arm, primary screen, cell-based, CHO-CHOP luciferase reporter, luminescence, uHTS. actives 0.34% (n = 330,000). AID 449763, 2010. UPR activation; percent of tunicamycin response over DMSO baseline. activation, % at 10 µM;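 active means at 10 µM dose, activation of 40% or more, normalized to positive control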;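 further: 100% = tunicamycin at 10 µg/mL and 0% = DMSO alone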
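System: CHO CHOP reporter cells. Amount: 500 cells per well. Buffer or medium: F12 medium, 10% FBS. Compound dosing: one dose, 10 µM in 0.5% DMSO. Incubation: 6 h compound exposure at 37 °C after overnight seeding. Technique: Steady-Glo luciferase luminescence. Benchmarks: tunicamycin and DMSO controls.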
CHOP inh = inhibitors of CHOP promoter induction, primary screen, cell-based, unfolded protein response, luciferase reporter. CHO-K1 CHOP-promoter luciferase, tunicamycin-induced, 15-18 h. inhibition, % at 10 µM. actives 3.8% (n = 220,000);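 active means compounds that reduced the stress-induced luciferase reporter signal by more than about 70% of percent inhibition, limit read from the data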;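 further: 0% = tunicamycin plus vehicle and 100% = wells without tunicamycin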
Starred values were filed as active, the others as inactive; . = not tested or not shown. This is one part of a sample in which hits are shown more often than they occur.

SMILES | GAA850 FXN act | XBP1 UPR activ | CHOP UPR activ | CHOP inh
CC(C)(C)c1cc([N+](=O)[O-])cc(C(C)(C)C)c1O | . | 14 | 3 | 73*
O=C1NC(=O)N(Cc2ccco2)C(=O)/C1=C\c1cccn1CCOc1ccc(Cl)cc1 | 0 | 2 | 1 | 76*
CCC(C)N1C(=O)NC(=O)C2(Cc3c(ccc4ccccc34)N(C)C2)C1=O (stereo not drawn) | -2 | -1 | 1 | 76*
CCCCn1c(NS(=O)(=O)c2ccc(C)cc2)c(C(=O)OCC)c2nc3ccccc3nc21 | -1 | 8 | 1 | 20
O=c1c2ccccc2nc(/C=C/c2ccc(O)cc2)n1-c1cccc(O)c1 | 1 | 0 | 0 | 71*
CCc1ccc(N2C(=O)NC(=O)/C(=C/c3cccn3CCOc3ccc(C(C)CC)cc3)C2=O)cc1 (stereo not drawn) | 1 | 22 | 23 | 86*
CCOC(=O)C(O)(c1ccc(NC(=S)NC(=O)c2ccc(Cl)cc2Cl)c(C)c1)C(F)(F)F (stereo not drawn) | -6 | 0 | 3 | 70*
N[C@H](CCCCCP(=O)(O)O)C(=O)O | . | . | . | -4
CNC(=O)OCC[N+](C)(C)C | . | . | . | 69
COC(=O)C(O)(c1ccc(NC(=S)NC(=O)c2ccc(Cl)cc2Cl)cc1)C(F)(F)F (stereo not drawn) | 2 | 3 | 1 | 71*
Cc1cccc(OCCn2cccc2/C=C2/C(=O)NC(=O)N(Cc3ccco3)C2=O)c1 | 1 | 1 | 3 | -32
CCCCC1(CCCC)C(=O)NC(=Nc2cccc(C)c2)NC1=O | -3 | 4 | 1 | 80*
Nc1cc(C(=O)Nc2ccccc2F)ccc1N1CC2CC(C1)c1cccc(=O)n1C2 (stereo not drawn) | 0 | . | . | .
C#CCN(C)[C@@H](C)Cc1ccccc1 | . | . | . | -3
O=C(/C=C/c1ccccc1)c1c(O)n(CCc2ccccc2)c(=O)[nH]c1=O | 1 | 2 | 1 | 92*
CCCCCCn1c(N)c(C(=O)NCCN2CCOCC2)c2nc3ccccc3nc21 | -1 | 4 | -2 | 86*
CC1=NNC(=O)C1Br (stereo not drawn) | -1 | . | . | .
Cc1cc(C)cc(N2C(=O)NC(=O)/C(=C\c3cccn3-c3ccc(Cl)cc3)C2=O)c1 | 0 | -7 | 271* | 30
COc1ccc(NC(=S)N2Cc3ccccc3-n3nncc3C2)c(OC)c1 | 1 | . | . | .
CCCCCn1c(N)c(C(=O)NCCN2CCOCC2)c2nc3ccccc3nc21 | 0 | 4 | -1 | 46
ClCCN(CCCl)c1ccc(C=Cc2ccncn2)cc1 | 4 | . | . | .
CN(C)c1ccc(/C=C2/C(=O)NC(=O)N(Cc3ccco3)C2=O)cc1 | 2 | -1 | 0 | -15
C#CCOC(=O)C1=CCCN(C)C1 | 2 | -5 | 2 | -14
CCCCn1c(O)c(C(CC)=Nc2ccc(OC)cc2OC)c(=O)[nH]c1=O | 2 | -3 | -3 | 57
CCC(C)C1N=C(c2ccccc2)c2cc(Cl)ccc2N(CC(=O)NCc2ccco2)C1=O (stereo not drawn) | 0 | 2 | -1 | 88*
SMILES | GAA850 FXN act | XBP1 UPR activ | CHOP UPR activ | CHOP inh
Cc1cccc(NP(=O)(Oc2ccccc2F)Oc2ccccc2F)c1 | -1 | . | . | 78*
CC1CN(C(=O)CCC(=O)N2CCC3(CC2)OCCO3)c2cc(Cl)ccc2O1 (stereo not drawn) | 2 | 2 | 1 | .
CC(C)[C@H]1C(=O)O[C@H](C(C)C)C(=O)N(C)[C@@H](C(C)C)C(=O)O[C@H](C(C)C)C(=O)N(C)[C@@H](C(C)C)C(=O)O[C@H](C(C)C)C(=O)N1C | -12 | 5 | 23 | 93*
Cc1ccc(/C=C2/C(=O)NC(=O)N(CCc3ccc(F)cc3)C2=O)o1 | -1 | -2 | 1 | 83*
CC1OC1P(=O)(O)O (stereo not drawn) | . | . | . | 2
CCOC(=O)c1sc(/N=C/c2c(O)n(-c3ccccc3)c(=O)[nH]c2=O)c(C#N)c1C | 4 | 2 | 0 | 27
CCCCn1c(O)c(C(CC)=Nc2ccc(OCC)cc2)c(=O)[nH]c1=O | 1 | -2 | -2 | 91*
COC1=CC=C2[C@H]3Cc4ccc(OC)c5c4[C@@]2(CCN3C)[C@H]1O5 | -2 | -2 | -2 | .
CCCCn1c(O)c(C(CC)=NC(C)c2ccccc2)c(=O)[nH]c1=O (stereo not drawn) | 1 | 3 | -2 | 81*
COc1cc2c(cc1OC)C1C(=O)c3ccc4c(c3OC1CO2)CC(C(C)C)O4 (stereo not drawn) | -6 | . | . | .
Cc1ncoc1C(=O)NCC1=C(c2ccc(S(C)(=O)=O)cc2)C[C@@H]2CC[C@H]1N2Cc1ccco1 | 1 | . | . | .
CC(C)CC(=O)NC(Oc1ccc(Cl)cc1)C(Cl)(Cl)Cl (stereo not drawn) | 0 | -2 | 0 | 72*
CCc1ccc(N2C(=O)NC(=O)/C(=C/c3cccn3CCOc3ccc(C)cc3)C2=O)cc1 | 3 | 8 | 9 | 90*
O=C1NC(=O)N(CCc2ccc(F)cc2)C(=O)/C1=C/c1ccco1 | 2 | 5 | -1 | -23
CCn1c(O)c(N=Nc2ccc(S(=O)(=O)N3CCOCC3)cc2)c(=O)n(CC)c1=S | 2 | -7 | 29 | 73*
CN1CC[C@@]2(C)c3cc(O)ccc3N(C)C12 (stereo partly drawn) | . | . | . | 9
CCCCn1c(N)c(C(=O)NCc2cccs2)c2nc3ccccc3nc21 | -1 | -2 | -1 | 92*
CN(C)c1ccc(NC(=O)CN2C(=O)CN=C(c3ccccc3)c3cc(Cl)ccc32)cc1 | -2 | -4 | -4 | 53
O=c1[nH]c(O)c(C=Nc2ccccc2[N+](=O)[O-])c(=O)[nH]1 | . | -3 | 0 | 12
CCCC(=O)NC(Oc1ccc(OC)cc1)C(Cl)(Cl)Cl (stereo not drawn) | 2 | 1 | 3 | 4
O=P(Nc1cccc(F)c1)(Oc1ccccc1F)Oc1ccccc1F | 0 | -2 | 4 | 76*
CC(O)(CS(=O)(=O)c1cccc(C(F)(F)F)c1)C(=O)Nc1cccc(C(F)(F)F)c1 (stereo not drawn) | -1 | -1 | -2 | 72*
CC(C)C(=O)c1cn(Cc2ccccc2C#N)c2ccccc12 | -1 | -7 | -3 | 77*
COc1cc2c(cc1OC)[C@@H]1C(=O)c3ccc4c(c3O[C@@H]1CO2)C[C@H](C(C)C)O4 | -5 | -4 | 8 | 78*
CC(=O)c1c(O)n(-c2cccc(Cl)c2)c(=O)[nH]c1=O (tested in a mixture with another compound) | 1 | 2 | 1 | 11
SMILES | GAA850 FXN act | XBP1 UPR activ | CHOP UPR activ | CHOP inh
C[C@@H]1O[C@H](C[N+](C)(C)C)C[C@H]1O | . | . | . | 0
CC(=O)c1cn(Cc2ccccc2C#N)c2ccccc12 | -2 | -1 | 1 | 52
Cc1ccc(OCC(=O)Nc2ccc(Cl)cc2C(=O)c2ccccc2)cc1 | 1 | -1 | 0 | 12
COc1cc(C)c(CN2CC=C(c3ccc(F)cc3)CC2)cc1C | 0 | -3 | -1 | .
CCOP(=S)(OCC)Oc1cc(C)nc(C(C)C)n1 | 0 | . | . | .
CN(C)C=C1C(=O)N(C2CCCCC2)C(=O)N(C2CCCCC2)C1=O | 1 | 5 | 3 | 77*
